From the RNAGym collection of RNA variant scans (doi:10.1126/science.aae0568)
Variants at the floor of the assay were thinned out.

B1: tRNA (parent)
chain: GUUCCGUUGGCGUAAUGGUAACGCGUCUCCCUCCUAAGGAGAAGACUGCGGGUUCGAGUCCCGUACGGAACG

Variants of: B1
Assay: yeast fitness relative to wild type (ratio to wild type); higher = fitter; tRNA-Arg(CCU), competitive growth, 37 C, YPD
Method in brief: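 Start and end populations of a pooled competition were compared by 100-nucleotide paired-end sequencing of gene amplicons. The Saccharomyces cerevisiae strains carried tRNA-Arg(CCU) gene variants at the native genomic locus, synthesised with a 3% per-site mutation rate at 69 sites, and competed in YPD at 37°C for 24 hours in six parallel replicates. Darwinian fitness relative to wild type was based on the change in genotype frequencies. Genotypes required ≥ 100 starting reads, and estimates < 0.5 were set to 0.5.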

With GUUCGGUUGGCGUAAUGGCAACGCGUCUCCCUCCAAAGGAGACGACUGCGGGUUCGAGUCCCGUCCGGAACG [C5G U19C U35A A43C A65C] as the variant, how does the yeast fitness read?
Its yeast fitness is at most 0.5.

Which yeast fitness does the source give for GUUCGGUUGGCGUAAUGGUAACGCGACUCCCUCCUCAGGAGAAGACUGCGGGUUCGAGUCCCGUACGGAACG [C5G U26A A36C] here?
Its yeast fitness is at most 0.5.

Which yeast fitness does the source give for GUUCGGUUGGCGGAAUGGUAACGCGUCUUCCUCCUAAGGAGAAGACUGCCGGUUCGAGACCCGUACGGAACG [C5G U13G C29U G50C U59A] here?
The yeast fitness was at most 0.5.

Which yeast fitness does the source give for GUUCGGUUGGCGCAAUGGUAGCGCGUCUCCCUCCUAAGGAGAAGACUGAGGGUUCGAGUCCCGUACGGAACG [C5G U13C A21G C49A] here?
The yeast fitness was at most 0.5.

With GUUCGGUUGGCGGAAUGGUAACGGGUCUCCCUCCUAAGGAGAAGACUGCGGGUUCGAGUCCCGUACGGAACG [C5G U13G C24G] as the variant, how does the yeast fitness read?
Its yeast fitness is at most 0.5.

With GUUCGGUUGGCGCAAUGGUACCGCGUCUCCCUCCUAAGGAGAAGACUGCGGGUUCGAGUCCCGUACGAAACG [C5G U13C A21C G68A] as the variant, how does the yeast fitness read?
Its yeast fitness is at most 0.5.

Which yeast fitness does the source give for GUUCGGUUGGCGUAAUGGAAACGGGUCUCCCUCAUAAGGAGAAGACUGCGGGUUUGAGUCCCGUACGGAACG [C5G U19A C24G C34A C55U] here?
The yeast fitness was 0.601.

For GUUCGGUUGGCGUAAAGGUACCGCGUCUCCCUCCUAAGGAGAAGACUGCGGGUUCGCGUCCCGUACGGAACG [C5G U16A A21C A57C], which yeast fitness is on record?
Its yeast fitness is 0.624.

With GUUCGGUUGGCGUAAUGGGAACGCGUCUCCUACCUAAGGAGAAGUCUGCGGGUUCGAGUCCCGUACGGAUCG [C5G U19G C31U U32A A45U A70U] as the variant, how does the yeast fitness read?
Its yeast fitness is at most 0.5.

Which yeast fitness does the source give for GUUCGGUUGGCGCAAUGGUAAGGCGUCUGCCUCCUAAGGAGAAGCCUGCGGGUUCGAGUCCCGUACGGAACG [C5G U13C C22G C29G A45C] here?
The yeast fitness was at most 0.5.

For GUUCGGUUGGCGUAAUGGUAACGCGCCUCCCUCCUCAGGAGAAGACUGCGGGUUCGAGUCCCGUACGGAACG [C5G U26C A36C], which yeast fitness is on record?
Its yeast fitness is 0.547.

Which yeast fitness does the source give for GUUCGGUUGGCGUAAUGGGAAUGCGUCUCCCCCCUAAGGAGAAGACUGCGGGUUCAAGUCCCGUCCGGAACG [C5G U19G C22U U32C G56A A65C] here?
Its yeast fitness is at most 0.5.

With GUUCGGUUGGCGCAAUGGUAACGUGUCUCCCUCCUAAGGAGAAGACUGUGGGUUCGAGUCCCGUACGGAGCG [C5G U13C C24U C49U A70G] as the variant, how does the yeast fitness read?
The yeast fitness was at most 0.5.

Which yeast fitness does the source give for GUUCGGUUGGCGCAAUGGUAACGCGUCUCCCUCCUAUGGAGAAGACUGCGCGUUCGCGUCCCGUACGGAACG [C5G U13C A37U G51C A57C] here?
Its yeast fitness is at most 0.5.

For GUUCGGUUGGCGUAAUGGUAACGCGCCUCCCUCGUAAGGAGAAGACUGCGGGUUAGAGUCCCGUACGGUACG [C5G U26C C34G C55A A69U], which yeast fitness is on record?
Its yeast fitness is at most 0.5.

For GUUCGGUUGGCGCAAUGGUACCGCGUCUCCCUCCUAAGGAGAAGACUGCGGGUUCGAGUCCCGUACAGAACG [C5G U13C A21C G67A], which yeast fitness is on record?
The yeast fitness was at most 0.5.

For GUUCGGUUGGCGUAAAGGGCACGCGUUUUUCUCCUAAGGAGAAGACUGCGGGUUCGAGUCCCGUACGGAUCG [C5G U16A U19G A20C C27U C29U C30U A70U], which yeast fitness is on record?
Its yeast fitness is at most 0.5.

Which yeast fitness does the source give for GUUCGGUUGGCGCAAUGGUAACGCGUCUCCCUCCUAAGGAGACGACUGCGGGUUCGAGUCCCGUACGGAACG [C5G U13C A43C] here?
Its yeast fitness is at most 0.5.

For GUUCGGUUGGCGCAAUGGUAACGCGUCUCCCUCCUAAGGAGAGGACUGCCGGUUCGAGUCCCGUACGGAACG [C5G U13C A43G G50C], which yeast fitness is on record?
Its yeast fitness is 0.566.

For GUUCGGUUGGCGUAAAGGUACCGCGUCUCCCUCCUACGGAGAAGACUGCGGGUUCGAGUCCCGUACGAAACG [C5G U16A A21C A37C G68A], which yeast fitness is on record?
The yeast fitness was at most 0.5.

Which yeast fitness does the source give for GUUCGGUUGGCGCAAUGGUACCGCGUCUCCCUCCUAAGGAGAAGACUGCGGGUUCGAGUCCCGUACGGAACG [C5G U13C A21C] here?
Its yeast fitness is 0.585.

With GUUCGGUUGGCGCAAUGGUCACGCGUCUCCCGCCUAAGGAGAAGAUUGCGGGUUCGAGUCCCGUACGGAACG [C5G U13C A20C U32G C46U] as the variant, how does the yeast fitness read?
The yeast fitness was 0.703.

Which yeast fitness does the source give for GUUCGGUUGGCGUAAUGGGAAUGCGUCUCCCCCCUAAGGAGAAGACUGCGGGUUCGAGUCCCGUCCGGAACG [C5G U19G C22U U32C A65C] here?
The yeast fitness was at most 0.5.

For GUUCGGUUGGCGUAAAGGUAACGCGUCUCCCUCCUAAGGAGAAGACUGCGGGUUCGUGUCCCGUACGGAACG [C5G U16A A57U], which yeast fitness is on record?
The yeast fitness was at most 0.5.

Which yeast fitness does the source give for GUUCGGUUGGCGGAAUGGUUACGCGUCUCCCUCCUAGGGAGAAGACUGCGGGUUCGAGUCCCGUACGGUACG [C5G U13G A20U A37G A69U] here?
Its yeast fitness is at most 0.5.

For GUUCGGUUGGCGCAAUGGUAACGCGUCUCCCUCCUAAGGAGAAGACUGCGGGUUCGAGUCCCGUACGGACCG [C5G U13C A70C], which yeast fitness is on record?
The yeast fitness was 0.579.

With GUUCGGUUGGCGUAACGGUAACGCGUCUCCCUCCUAAGGAGAAGACUGCGGGUUCGAGUCCCGUACAGAACG [C5G U16C G67A] as the variant, how does the yeast fitness read?
Its yeast fitness is at most 0.5.

With GUUCGGUUGGCGCAAUGGUAACGCGUCUCCCUCAUAAGGAGAAGACUGCGGGUUCGUGUCCCGUACGGAACG [C5G U13C C34A A57U] as the variant, how does the yeast fitness read?
Its yeast fitness is at most 0.5.

Which yeast fitness does the source give for GUUCGGUUGGCGGAAUGGUAACGCGUCUCCCUCCUUAGGAGAAGACUGCGGGUUCGAGUCCCGGACGGAACG [C5G U13G A36U U64G] here?
Its yeast fitness is at most 0.5.

Which yeast fitness does the source give for GUUCGGUUGGCGUAAAGGUAACGCGUCUCCCUCCUAAGGAGAAGACUACGGGUCCGAGUCCCGUACGGAACG [C5G U16A G48A U54C] here?
The yeast fitness was 0.701.

With GUUCGGUUGGCGUAAUGGCAACGCAUCUCCCUCCUAAGGAGAAGACUGCGGGUUCGAGUCCCGUACGGAACG [C5G U19C G25A] as the variant, how does the yeast fitness read?
The yeast fitness was 0.716.

With GUUCGGUUGGCGUAAUGGCAACGCGACUCCCUCCUAAGGAGAAGACUGCGGGUUUGAGUCCCGUACGGAACG [C5G U19C U26A C55U] as the variant, how does the yeast fitness read?
The yeast fitness was at most 0.5.

With GUUCGGUUGGCGAAAUGGUAACACGUCUCCCUCCUAAAGAGAAGACUACGGGUUCGAGUACCGUACGGAACG [C5G U13A G23A G38A G48A C60A] as the variant, how does the yeast fitness read?
Its yeast fitness is at most 0.5.

With GUUCGGUUGGCGUAAUGGUAACGCGCCUCUCUCCUAAGGAGAAGACUGUGGGUUCGAGUCCCGUACGGUACG [C5G U26C C30U C49U A69U] as the variant, how does the yeast fitness read?
Its yeast fitness is at most 0.5.

For GUUCGGUUGGCGAAAUGGUAACGCGUCUCCGUCCUAAGGAGAAGACUGCAGGUUCGAGUCCCGUACAGAACG [C5G U13A C31G G50A G67A], which yeast fitness is on record?
Its yeast fitness is at most 0.5.

For GUUCGGUUGGCGUAAUGGUAACGCGACUCCCUCCUAAGGUGAAGACUGCGGGUUCGAGUCCCCUACGGAACG [C5G U26A A40U G63C], which yeast fitness is on record?
The yeast fitness was at most 0.5.

With GUUCGGUUGGCGUAAAGGUAACGCGUCUCCCUCCUAAGGAGAGGACUGCGGGUUCGAGUCCCGUACGGAACG [C5G U16A A43G] as the variant, how does the yeast fitness read?
The yeast fitness was 0.573.
